Laboratory results published in ChEMBL document CHEMBL4480464, “Bioactive Dimeric Acylphloroglucinols from the Mexican Fern Elaphoglossum paleaceum” (J Nat Prod, 2019).
The source made the active and inactive calls. The rule behind the calls is not given here.

What was measured:
[1] = Cytotoxicity against human HF6 cells measured after 72 hrs by sulforhodamine B assay; format: functional, cell-based
Method in brief: (§1)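 Sulforhodamine B assay on human cancer lines in RPMI-1640 with 10% FBS, 104 cells/mL, 37 °C, 5% CO2. Treated in triplicate at about 70% confluence with 0.16–20 μg/mL sample in DMSO for 72 h. IC50 taken as concentration giving 50% of control growth, from a log10 concentration versus % viable cells plot.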

[2] = Selectivity index, ratio of IC50 for human HSF30 cells to IC50 for human MCF7 cells; format: toxicity; conditions: HSF30 cells and MCF7 cells, read-out: Ratio IC50
Method in brief: (§2)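 SI calculated as IC50 in HFS-30 fibroblasts divided by IC50 in each cancer line, all from the 72 h sulforhodamine B assay.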

[3] = organism: Rattus norvegicus; assay: Selectivity index, ratio of IC50 for Wistar rat brain MAOB to Wistar rat brain MAOA
[4] = molecular target: T1, Amine oxidase [flavin-containing] A (Rattus norvegicus, UniProt P21396); assay: Inhibition of Wistar rat brain MAOA using kynuramine as substrate preincubated for 15 mins followed by substrate addition and measured after 15 mins by fluorescence assay
T1 sequence (P21396 whole entry): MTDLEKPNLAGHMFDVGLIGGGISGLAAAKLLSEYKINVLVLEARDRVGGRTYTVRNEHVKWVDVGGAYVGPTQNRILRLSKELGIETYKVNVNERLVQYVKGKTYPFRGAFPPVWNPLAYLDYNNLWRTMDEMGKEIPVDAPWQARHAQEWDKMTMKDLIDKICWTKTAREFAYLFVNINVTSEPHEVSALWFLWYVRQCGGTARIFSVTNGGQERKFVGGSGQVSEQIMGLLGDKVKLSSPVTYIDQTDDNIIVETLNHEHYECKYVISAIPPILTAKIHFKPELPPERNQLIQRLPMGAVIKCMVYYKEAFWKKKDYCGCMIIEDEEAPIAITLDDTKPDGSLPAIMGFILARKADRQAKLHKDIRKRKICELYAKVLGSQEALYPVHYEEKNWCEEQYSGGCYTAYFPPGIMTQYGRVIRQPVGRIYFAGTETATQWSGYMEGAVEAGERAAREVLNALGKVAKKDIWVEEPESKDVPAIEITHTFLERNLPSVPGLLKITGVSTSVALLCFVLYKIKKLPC
Method in brief: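 Unpurified mitochondrial homogenate from brains of male Wistar rats (180–220 g), adjusted to 2500 μg/mL protein in PBS pH 7.4. Sample from 10% DMSO stock, tested over 0.1–100 μg/mL. Enzyme and sample preincubated 15 min at 37 °C, kynuramine (1 mM) added, incubated 15 min at 37 °C, stopped with 2 M NaOH. Triplicate.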

[5] = Selectivity index, ratio of IC50 for human HSF30 cells to IC50 for human SiHa cells; format: toxicity; conditions: HSF30 cells and SiHa cells, read-out: Ratio IC50; method in brief: as §2
[6] = system: MCF7; assay: Cytotoxicity against human MCF7 cells measured after 72 hrs by sulforhodamine B assay; format: functional, cell-based; conditions: MCF7, 72 h; method in brief: as §1
[7] = Selectivity index, ratio of IC50 for human HSF30 cells to IC50 for human PC3 cells; format: toxicity; conditions: HSF30 cells and PC3 cells, read-out: Ratio IC50; method in brief: as §2
[8] = Selectivity index, ratio of IC50 for human HSF30 cells to IC50 for human HF6 cells; method in brief: as §2
[9] = system: RAW264.7; assay: Cytotoxicity against LPS-induced mouse RAW264.7 cells assessed as effect on cell viability at 46 uM measured after 24 hrs by resazurin dye based fluorescence assay; conditions: raw264.7, 24 h
Method in brief: (§3)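 After the 24 h LPS (1 μg/mL) plus compound exposure and nitrite sampling, RAW264.7 wells given fresh DMEM-F12 with 10% heat-inactivated FBS plus resazurin (2 mM stock). Incubated a further 10 h at 37 °C, 5% CO2. Viability read as resorufin fluorescence. Vehicle Tween 80. Three independent experiments, mean ± SD.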

[10] = system: RAW264.7; assay: Antiinflammatory activity in mouse RAW264.7 cells assessed as inhibition of LPS-induced nitric oxide production at 46 uM after 24 hrs by Griess assay; format: functional, cell-based
Method in brief: (§4)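 Murine RAW264.7 macrophages in DMEM-F12 with 10% heat-inactivated FBS, no antibiotics, 37 °C, 5% CO2. Cells (2 × 10^5 cells/mL) preincubated 1 h, then compound added in Tween 80 vehicle, then stimulated with LPS 1 μg/mL for 24 h. Nitrite in medium measured by Griess reagent, absorbance 540 nm, quantified against NaNO2 standard curve. Triplicate, mean ± SEM.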

[11] = system: PC-3; assay: Cytotoxicity against human PC3 cells measured after 72 hrs by sulforhodamine B assay; format: functional, cell-based; conditions: PC-3, 72 h; method in brief: as §1
[12] = system: RAW264.7; assay: Cytotoxicity against LPS-induced mouse RAW264.7 cells assessed as cell killing at 92 to 185 uM measured after 24 hrs by resazurin dye based fluorescence assay; conditions: raw264.7, 24 h; method in brief: as §3
[13] = Cytotoxicity against human HSF30 cells measured after 72 hrs by sulforhodamine B assay; format: cell-based
Method in brief: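 HFS-30 normal human skin fibroblasts grown in DMEM with 10% FBS at 37 °C, 5% CO2. Treated in triplicate at about 70% confluence with 0.16–20 μg/mL sample in DMSO for 72 h. Sulforhodamine B read-out. IC50 is concentration giving 50% of control growth.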

[14] = molecular target: T2, Amine oxidase [flavin-containing] B (Rattus norvegicus, UniProt P19643); assay: Inhibition of Wistar rat brain MAOB using kynuramine as substrate preincubated for 15 mins followed by substrate addition and measured after 15 mins by fluorescence assay
T2 sequence (P19643 whole entry): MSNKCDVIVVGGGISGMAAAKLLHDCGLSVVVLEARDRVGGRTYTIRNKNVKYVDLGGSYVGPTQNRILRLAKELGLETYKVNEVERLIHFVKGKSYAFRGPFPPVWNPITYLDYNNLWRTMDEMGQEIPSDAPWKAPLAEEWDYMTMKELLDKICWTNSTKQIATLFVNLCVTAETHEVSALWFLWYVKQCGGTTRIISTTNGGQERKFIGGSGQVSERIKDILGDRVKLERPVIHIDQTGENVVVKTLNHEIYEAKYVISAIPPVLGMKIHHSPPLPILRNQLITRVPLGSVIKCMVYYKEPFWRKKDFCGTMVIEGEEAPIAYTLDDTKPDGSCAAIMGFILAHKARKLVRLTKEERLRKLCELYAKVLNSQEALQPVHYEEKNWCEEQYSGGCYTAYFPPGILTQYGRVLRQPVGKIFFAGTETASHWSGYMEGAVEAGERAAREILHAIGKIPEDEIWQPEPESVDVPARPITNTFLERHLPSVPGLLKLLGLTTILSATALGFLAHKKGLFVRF
Method in brief: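 Enzyme: unpurified mitochondrial homogenate from brains (cerebellum removed) of adult male Wistar rats (180−220 g), adjusted to 2500 μg/mL protein in PBS pH 7.4. Samples dissolved in 10% DMSO, tested over 0.1−100 μg/mL. Kynuramine 1 mM substrate; pargyline 10 μM as MAO-B-selective reference. Both incubations at 37 °C; stopped with 2 M NaOH. 4-Hydroxyquinoline read at ex 315/em 380 nm. Triplicate; IC50 as mean ± standard error.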

[15] = system: SiHa; assay: Cytotoxicity against human SiHa cells measured after 72 hrs by sulforhodamine B assay; format: functional, cell-based; method in brief: as §1
[16] = system: RAW264.7; assay: Cytotoxicity against LPS-induced mouse RAW264.7 cells assessed as effect on cell viability at 41 uM measured after 24 hrs by resazurin dye based fluorescence assay; conditions: raw264.7, 24 h; method in brief: as §3
[17] = Cytotoxicity against LPS-induced mouse RAW264.7 cells assessed as cell viability at 82 uM measured after 24 hrs by resazurin dye based fluorescence assay; conditions: LPS-induced RAW264.7 cells, read-out: Activity; method in brief: as §3
[18] = system: RAW264.7; assay: Cytotoxicity against LPS-induced mouse RAW264.7 cells assessed as cell killing at 123 to 164 uM measured after 24 hrs by resazurin dye based fluorescence assay; conditions: raw264.7, 24 h; method in brief: as §3
[19] = system: RAW264.7; assay: Antiinflammatory activity in mouse RAW264.7 cells assessed as inhibition of LPS-induced nitric oxide production at 41 uM after 24 hrs by Griess assay; format: functional, cell-based; method in brief: as §4

Compound | IC50 [1] [nM] | selectivity ratio [2] | Ratio IC50 [3] | IC50 [4] [nM] | selectivity ratio [5] | IC50 [6] [nM] | selectivity ratio [7] | Ratio IC50 [8] | Activity [9] | inhibition [10] | IC50 [11] [nM] | Activity [12] [%] | IC50 [13] [nM] | IC50 [14] [nM] | IC50 [15] [nM] | Activity [16] | viability at 24 h, 82 µM [17] [%] | Activity [18] [%] | inhibition [19]
CCCC(=O)c1c(OC)cc(O)c(CC2=C(O)[C@](C)(C/C=C(\C)CCC=C(C)C)C(O)=C(C(C)=O)C2=O)c1O | > 10000 | 0.0002 | 0.1 | 31000 | 0.002 | > 10000 | 0.005 | 0.0005 | Non-Toxic | Active | 1700 | 100 | 9 | 4700 | 6000 | – | – | – | –
CC(=O)O[C@H]1C(=O)[C@@]2(C)[C@H]([C@H](OC(=O)c3ccccc3)[C@]3(O)C[C@H](OC(=O)[C@H](O)[C@@H](NC(=O)c4ccccc4)c4ccccc4)C(C)=C1C3(C)C)[C@]1(OC(C)=O)CO[C@@H]1C[C@@H]2O [PACLITAXEL] | 1600 | – | – | – | – | 50 | – | 0.001 | – | – | 150 | – | 2 | – | 1400 | – | – | – | –
C#CCN(C)Cc1ccccc1 [PARGYLINE] | – | – | – | – | – | – | – | – | – | – | – | – | – | 220 | – | – | – | – | –
COc1cc([C@@H]2c3cc4c(cc3[C@H](O)[C@H]3COC(=O)[C@H]23)OCO4)cc(OC)c1OC [PODOFILOX] | 1000 | 0.45 | – | – | 0.02 | 5 | 0.11 | 0.002 | – | – | 200 | – | 2 | – | 100 | – | – | – | –
CCCC(=O)c1c(O)c(CC2=C(O)[C@](C)(C/C=C(\C)CCC=C(C)C)C(O)=C(C(C)=O)C2=O)c(O)c(CC=C(C)C)c1OC | 6400 | 0.0025 | 3.5 | 1300 | 0.015 | > 10000 | 0.029 | 0.013 | – | – | 2900 | – | 80 | 4400 | 5600 | Non-Toxic | 50 | 100 | Active
